Measured values: the M2OR odorant receptor database

Experiments:
Settings in all cases: stereoisomer not certain
UniProt Q8VF52 = target: T1, UniProt Q8VF52
T1 sequence (whole entry): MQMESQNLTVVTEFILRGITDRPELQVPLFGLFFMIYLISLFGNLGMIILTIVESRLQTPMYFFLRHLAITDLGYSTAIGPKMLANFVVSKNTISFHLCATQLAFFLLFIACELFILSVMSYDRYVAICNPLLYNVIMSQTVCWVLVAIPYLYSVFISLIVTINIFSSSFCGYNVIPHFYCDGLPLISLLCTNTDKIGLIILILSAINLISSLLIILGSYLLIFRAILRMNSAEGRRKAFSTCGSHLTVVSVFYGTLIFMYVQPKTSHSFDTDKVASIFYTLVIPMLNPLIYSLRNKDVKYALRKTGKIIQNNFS
Outline: (§1)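 Assay methods differ from source to source, frequently being transient luciferase assays in mammalian cell lines. For each receptor–molecule pair, the label responsive (active) applies when the original authors judged the measured signal statistically different from baseline, and non-responsive (inactive) applies otherwise.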

UniProt Q8VFM8 = target: T2, UniProt Q8VFM8
T2 sequence (whole entry): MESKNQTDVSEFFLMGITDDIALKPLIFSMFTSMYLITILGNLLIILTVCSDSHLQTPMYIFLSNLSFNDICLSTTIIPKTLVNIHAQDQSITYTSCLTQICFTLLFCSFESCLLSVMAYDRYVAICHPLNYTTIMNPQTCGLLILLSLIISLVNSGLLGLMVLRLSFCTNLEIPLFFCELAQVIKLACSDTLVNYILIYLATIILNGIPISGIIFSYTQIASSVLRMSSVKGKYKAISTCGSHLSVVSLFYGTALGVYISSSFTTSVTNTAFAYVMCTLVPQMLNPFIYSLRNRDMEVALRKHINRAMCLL
Outline: as §1

UniProt Q8VFP5 = target: T3, UniProt Q8VFP5
T3 sequence (whole entry): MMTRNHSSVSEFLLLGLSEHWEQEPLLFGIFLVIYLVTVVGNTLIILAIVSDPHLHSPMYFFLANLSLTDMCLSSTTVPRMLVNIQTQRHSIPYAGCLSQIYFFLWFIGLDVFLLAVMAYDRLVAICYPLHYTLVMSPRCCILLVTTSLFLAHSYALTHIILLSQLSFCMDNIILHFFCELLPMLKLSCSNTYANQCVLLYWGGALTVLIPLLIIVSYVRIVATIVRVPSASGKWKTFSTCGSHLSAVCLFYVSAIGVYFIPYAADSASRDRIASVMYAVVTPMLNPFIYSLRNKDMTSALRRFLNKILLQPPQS
Outline: as §1

UniProt Q8VG01 = target: T4, UniProt Q8VG01
T4 sequence (whole entry): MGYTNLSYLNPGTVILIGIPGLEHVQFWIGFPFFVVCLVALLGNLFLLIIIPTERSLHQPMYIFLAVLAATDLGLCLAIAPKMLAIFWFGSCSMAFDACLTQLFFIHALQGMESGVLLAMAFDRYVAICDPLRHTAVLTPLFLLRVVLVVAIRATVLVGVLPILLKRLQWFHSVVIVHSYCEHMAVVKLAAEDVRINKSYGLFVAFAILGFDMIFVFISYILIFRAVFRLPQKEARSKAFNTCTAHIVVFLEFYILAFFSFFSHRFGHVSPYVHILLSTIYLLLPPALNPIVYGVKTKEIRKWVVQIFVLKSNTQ
Outline: as §1

UniProt Q8VG27 = target: T5, UniProt Q8VG27
T5 sequence (whole entry): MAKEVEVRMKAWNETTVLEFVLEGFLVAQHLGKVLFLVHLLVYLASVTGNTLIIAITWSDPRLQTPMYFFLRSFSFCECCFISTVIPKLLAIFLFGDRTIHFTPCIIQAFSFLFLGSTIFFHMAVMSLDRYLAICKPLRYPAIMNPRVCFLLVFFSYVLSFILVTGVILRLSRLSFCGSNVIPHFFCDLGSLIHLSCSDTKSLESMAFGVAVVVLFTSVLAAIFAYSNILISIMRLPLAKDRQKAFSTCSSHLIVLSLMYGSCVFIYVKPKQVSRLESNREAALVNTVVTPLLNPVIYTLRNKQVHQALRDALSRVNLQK
Outline: as §1

UniProt Q8VG53 = target: T6, UniProt Q8VG53
T6 sequence (whole entry): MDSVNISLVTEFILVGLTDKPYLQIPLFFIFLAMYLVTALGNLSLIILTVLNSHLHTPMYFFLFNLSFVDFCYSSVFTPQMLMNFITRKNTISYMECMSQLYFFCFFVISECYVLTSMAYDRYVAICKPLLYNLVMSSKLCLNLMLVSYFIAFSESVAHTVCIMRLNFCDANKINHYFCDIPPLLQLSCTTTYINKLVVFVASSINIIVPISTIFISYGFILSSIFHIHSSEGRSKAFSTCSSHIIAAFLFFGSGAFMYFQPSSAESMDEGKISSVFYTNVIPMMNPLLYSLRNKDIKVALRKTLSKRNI
Outline: as §1

UniProt Q8VG64 = target: T7, UniProt Q8VG64
T7 sequence (whole entry): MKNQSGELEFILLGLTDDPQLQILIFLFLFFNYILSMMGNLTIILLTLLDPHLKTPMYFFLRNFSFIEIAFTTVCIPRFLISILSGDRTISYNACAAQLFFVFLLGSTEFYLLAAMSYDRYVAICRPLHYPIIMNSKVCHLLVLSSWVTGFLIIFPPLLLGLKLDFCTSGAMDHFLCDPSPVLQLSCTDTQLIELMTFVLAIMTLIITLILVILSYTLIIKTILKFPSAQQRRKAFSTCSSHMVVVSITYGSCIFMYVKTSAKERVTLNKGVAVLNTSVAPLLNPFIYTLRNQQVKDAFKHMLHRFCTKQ
Outline: as §1

UniProt Q8VGB9 = target: T8, UniProt Q8VGB9
T8 sequence (whole entry): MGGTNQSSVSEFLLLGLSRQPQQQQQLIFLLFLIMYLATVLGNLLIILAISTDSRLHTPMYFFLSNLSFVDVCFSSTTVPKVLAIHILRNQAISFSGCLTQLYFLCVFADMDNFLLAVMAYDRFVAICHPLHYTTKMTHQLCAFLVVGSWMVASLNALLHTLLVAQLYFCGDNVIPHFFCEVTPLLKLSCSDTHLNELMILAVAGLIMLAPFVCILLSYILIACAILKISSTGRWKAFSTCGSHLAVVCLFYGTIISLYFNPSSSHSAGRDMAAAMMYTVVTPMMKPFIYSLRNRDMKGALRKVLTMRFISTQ
Outline: as §1

UniProt Q8VGC6 = target: T9, UniProt Q8VGC6
T9 sequence (whole entry): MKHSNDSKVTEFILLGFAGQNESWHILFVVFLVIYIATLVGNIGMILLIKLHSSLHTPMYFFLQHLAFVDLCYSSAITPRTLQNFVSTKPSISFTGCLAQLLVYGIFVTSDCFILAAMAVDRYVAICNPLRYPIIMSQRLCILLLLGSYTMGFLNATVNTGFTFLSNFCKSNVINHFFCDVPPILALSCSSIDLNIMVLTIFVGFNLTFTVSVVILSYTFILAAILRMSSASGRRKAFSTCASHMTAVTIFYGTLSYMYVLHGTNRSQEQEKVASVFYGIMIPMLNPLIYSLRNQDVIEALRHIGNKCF
Outline: as §1

UniProt Q8VGJ3 = target: T10, UniProt Q8VGJ3
T10 sequence (whole entry): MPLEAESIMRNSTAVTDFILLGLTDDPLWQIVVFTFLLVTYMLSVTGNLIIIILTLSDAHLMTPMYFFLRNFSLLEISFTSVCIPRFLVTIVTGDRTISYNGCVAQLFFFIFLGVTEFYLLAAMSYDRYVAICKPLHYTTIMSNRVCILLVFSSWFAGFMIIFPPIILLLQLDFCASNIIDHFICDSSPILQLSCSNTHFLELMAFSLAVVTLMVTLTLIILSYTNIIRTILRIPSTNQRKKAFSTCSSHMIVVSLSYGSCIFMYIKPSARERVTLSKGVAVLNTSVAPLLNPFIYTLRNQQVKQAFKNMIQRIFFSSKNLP
Outline: as §1

UniProt Q8VFG6 = target: T11, UniProt Q8VFG6
T11 sequence (whole entry): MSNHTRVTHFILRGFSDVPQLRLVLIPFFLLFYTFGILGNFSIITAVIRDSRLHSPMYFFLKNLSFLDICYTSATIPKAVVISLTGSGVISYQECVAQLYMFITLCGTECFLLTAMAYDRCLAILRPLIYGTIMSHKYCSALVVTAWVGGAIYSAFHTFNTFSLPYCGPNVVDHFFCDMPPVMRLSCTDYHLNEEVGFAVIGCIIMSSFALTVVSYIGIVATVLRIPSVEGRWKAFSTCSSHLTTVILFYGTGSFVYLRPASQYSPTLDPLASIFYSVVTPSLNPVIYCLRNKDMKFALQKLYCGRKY
Outline: as §1

UniProt Q8VFZ6 = target: T12, UniProt Q8VFZ6
T12 sequence (whole entry): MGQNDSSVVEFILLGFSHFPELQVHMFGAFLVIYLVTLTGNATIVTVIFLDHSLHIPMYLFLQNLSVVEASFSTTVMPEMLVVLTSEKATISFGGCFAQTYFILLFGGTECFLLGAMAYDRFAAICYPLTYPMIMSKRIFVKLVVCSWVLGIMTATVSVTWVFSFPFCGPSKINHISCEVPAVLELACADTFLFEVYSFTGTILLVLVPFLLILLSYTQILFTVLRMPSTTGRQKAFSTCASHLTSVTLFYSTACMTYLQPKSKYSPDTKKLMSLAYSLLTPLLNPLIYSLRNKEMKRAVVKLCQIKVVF
Outline: as §1

UniProt Q8VG22 = target: T13, UniProt Q8VG22
T13 sequence (whole entry): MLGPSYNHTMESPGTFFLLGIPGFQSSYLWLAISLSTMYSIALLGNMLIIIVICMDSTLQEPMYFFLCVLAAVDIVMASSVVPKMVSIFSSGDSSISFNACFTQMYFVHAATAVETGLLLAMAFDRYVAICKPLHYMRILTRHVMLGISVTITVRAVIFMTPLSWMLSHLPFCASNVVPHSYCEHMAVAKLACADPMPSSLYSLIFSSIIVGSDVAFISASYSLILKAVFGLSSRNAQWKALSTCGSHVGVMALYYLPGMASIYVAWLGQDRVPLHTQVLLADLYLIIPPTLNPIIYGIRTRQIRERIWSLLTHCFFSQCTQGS
Outline: as §1

UniProt Q8VG49 = target: T14, UniProt Q8VG49
T14 sequence (whole entry): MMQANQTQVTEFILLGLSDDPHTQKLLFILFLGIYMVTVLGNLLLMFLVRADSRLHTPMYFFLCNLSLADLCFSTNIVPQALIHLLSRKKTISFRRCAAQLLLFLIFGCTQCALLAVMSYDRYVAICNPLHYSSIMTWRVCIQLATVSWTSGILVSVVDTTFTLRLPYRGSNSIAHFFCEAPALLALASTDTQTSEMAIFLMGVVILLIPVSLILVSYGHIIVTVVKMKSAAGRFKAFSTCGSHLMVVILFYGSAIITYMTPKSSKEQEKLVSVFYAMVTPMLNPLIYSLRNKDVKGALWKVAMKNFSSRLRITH
Outline: as §1

UniProt Q8VG77 = target: T15, UniProt Q8VG77
T15 sequence (whole entry): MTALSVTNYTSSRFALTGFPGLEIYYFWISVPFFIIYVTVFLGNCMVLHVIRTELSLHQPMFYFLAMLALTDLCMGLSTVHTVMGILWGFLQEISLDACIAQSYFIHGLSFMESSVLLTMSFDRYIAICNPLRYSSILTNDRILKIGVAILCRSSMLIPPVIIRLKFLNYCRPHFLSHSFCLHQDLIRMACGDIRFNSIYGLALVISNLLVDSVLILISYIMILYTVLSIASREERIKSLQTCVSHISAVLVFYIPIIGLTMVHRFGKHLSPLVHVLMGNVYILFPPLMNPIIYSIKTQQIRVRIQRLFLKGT
Outline: as §1

UniProt Q8VG96 = target: T16, UniProt Q8VG96
T16 sequence (whole entry): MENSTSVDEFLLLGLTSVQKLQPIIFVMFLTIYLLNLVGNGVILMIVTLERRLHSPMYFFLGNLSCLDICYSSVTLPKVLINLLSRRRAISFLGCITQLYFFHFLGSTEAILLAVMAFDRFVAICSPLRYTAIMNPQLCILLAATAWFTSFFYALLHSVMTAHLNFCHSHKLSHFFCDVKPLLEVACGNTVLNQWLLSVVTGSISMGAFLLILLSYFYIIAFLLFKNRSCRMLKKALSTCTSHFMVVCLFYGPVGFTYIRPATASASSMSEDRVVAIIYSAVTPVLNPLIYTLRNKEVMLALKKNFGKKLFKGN
Outline: as §1

UniProt Q8VGD7 = target: T17, UniProt Q8VGD7
T17 sequence (whole entry): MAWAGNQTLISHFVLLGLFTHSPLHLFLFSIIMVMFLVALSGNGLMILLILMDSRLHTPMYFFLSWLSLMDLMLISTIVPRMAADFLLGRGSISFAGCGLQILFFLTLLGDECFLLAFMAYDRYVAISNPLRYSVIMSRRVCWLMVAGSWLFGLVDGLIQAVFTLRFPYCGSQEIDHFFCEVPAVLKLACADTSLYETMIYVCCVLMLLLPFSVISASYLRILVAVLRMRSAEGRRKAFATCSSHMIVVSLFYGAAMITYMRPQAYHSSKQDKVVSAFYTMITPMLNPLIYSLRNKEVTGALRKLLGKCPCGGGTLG
Outline: as §1

UniProt Q8VGH1 = target: T18, UniProt Q8VGH1
T18 sequence (whole entry): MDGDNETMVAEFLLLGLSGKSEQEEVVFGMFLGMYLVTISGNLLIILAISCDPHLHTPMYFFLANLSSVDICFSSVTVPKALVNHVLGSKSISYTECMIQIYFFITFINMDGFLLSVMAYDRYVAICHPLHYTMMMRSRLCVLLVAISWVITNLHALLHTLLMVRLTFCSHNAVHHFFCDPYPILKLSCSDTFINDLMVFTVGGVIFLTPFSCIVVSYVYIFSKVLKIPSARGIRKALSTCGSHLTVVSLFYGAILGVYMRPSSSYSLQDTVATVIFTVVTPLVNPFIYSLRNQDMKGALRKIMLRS
Outline: as §1

UniProt Q8VGJ1 = target: T19, UniProt Q8VGJ1
T19 sequence (whole entry): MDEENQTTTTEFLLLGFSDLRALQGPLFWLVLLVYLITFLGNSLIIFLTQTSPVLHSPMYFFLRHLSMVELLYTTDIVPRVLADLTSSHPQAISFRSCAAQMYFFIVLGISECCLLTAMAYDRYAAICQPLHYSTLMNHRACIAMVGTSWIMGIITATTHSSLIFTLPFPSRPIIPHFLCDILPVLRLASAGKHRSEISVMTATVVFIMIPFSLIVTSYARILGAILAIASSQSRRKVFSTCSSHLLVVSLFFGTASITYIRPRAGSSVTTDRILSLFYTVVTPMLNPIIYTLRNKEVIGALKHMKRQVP
Outline: as §1

Measured: odorant receptor agonist call

COc1ccc(C=O)cc1
inactive: UniProt Q8VF52 | UniProt Q8VFM8 | UniProt Q8VFP5 | UniProt Q8VG01 | UniProt Q8VG27 | UniProt Q8VG53 | UniProt Q8VG64 | UniProt Q8VGB9 | UniProt Q8VGC6 | UniProt Q8VGJ3

CCC1CCC(=O)O1 (configuration not stated)
active: UniProt Q8VGC6
not listed: UniProt Q8VFM8 | UniProt Q8VFP5 | UniProt Q8VG27 | UniProt Q8VG53 | UniProt Q8VG64 | UniProt Q8VGB9 | UniProt Q8VGJ3
inactive: all other assays above
